Measurements from ChEMBL document CHEMBL1140766, “SAR of a series of anti-HSV-1 acridone derivatives, and a rational acridone-based design of a new anti-HSV-1 3H-benzo[b]pyrazolo[3,4-h]-1,6-naphthyridine series” (Bioorg Med Chem, 2008).
The source made the active and inactive calls. No cut-off for these calls is given here.

Columns and labels:
Human alphaherpesvirus 1 [1] = assay: Antiviral activity against acyclovir-resistant HSV1 AR29 replication in Vero cells after 72 hrs; assay type: functional; settings: for EC50: Human alphaherpesvirus 1, AR29, Vero, read-out: ED50 (the source's name)
Human alphaherpesvirus 1 [2] = assay: Antiviral activity against acyclovir-resistant HSV1 AR29 replication in Vero cells at 50 uM after 72 hrs; assay type: functional; settings: for inhibition at 50 µM: Human alphaherpesvirus 1, AR29, Vero
How it was run: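 Confluent Vero monolayers (DMEM, 5% FCS, 37 C, 5% CO2) infected with HSV-1 AR-29 at m.o.i. 1, 0.1, 0.01 or 0.001 for 1 h at 37 C. Cells were PBS-washed, then given medium with or without compound at 50 µM. At 72 h, titer was read as TCID50/mL by end-point dilution (Reed–Muench). % inhibition came from treated versus mock-treated infected titers. Acyclovir 50 µM served as control. Duplicates, ≥3 experiments.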

[3] = Cytotoxicity against african green monkey Vero cells assessed as cell viability after 72 hrs by MTT assay; assay type: cell-based; settings: chlorocebus sabaeus
Human alphaherpesvirus 1 [4] = assay: Antiviral activity against acyclovir-resistant HSV1 AR29 replication in Vero cells at >50 uM after 72 hrs; assay type: functional

Cc1cc(O)c2c(=O)c3cccc(Cl)c3[nH]c2c1
Activity (Human alphaherpesvirus 1 [1]): inactive

O=c1c2ccc(Cl)cc2[nH]c2cc(O)cc(O)c12
EC50 (Human alphaherpesvirus 1 [1]): 10 µM

Cc1ccc2nc3c(cnc4c3c(C)nn4-c3ccccc3)c(Cl)c2c1
Activity (Human alphaherpesvirus 1 [2]): inactive

O=c1c2ccccc2[nH]c2c1cnc1c2cnn1-c1ccccc1
CC50 at 72 h [3]: 640 µM | inhibition at 50 µM (Human alphaherpesvirus 1 [2]): 74%

COc1cc(O)c2c(=O)c3cccc(Cl)c3[nH]c2c1
Inhibition (Human alphaherpesvirus 1 [4]): 6% | EC50 (Human alphaherpesvirus 1 [1]): > 50 µM

O=c1c2ccccc2[nH]c2cc(O)cc(O)c12
EC50 (Human alphaherpesvirus 1 [1]): 45 µM

Nc1nc2c(ncn2COCCO)c(=O)[nH]1 [ACYCLOVIR]
CC50 at 72 h [3]: 126 µM

Cc1cccc2c(Cl)c3cnc4c(c(C)nn4-c4ccccc4)c3nc12
CC50 at 72 h [3]: 640 µM | inhibition at 50 µM (Human alphaherpesvirus 1 [2]): 66%

O=c1c2cc(Cl)ccc2[nH]c2cc(O)cc(O)c12
EC50 (Human alphaherpesvirus 1 [1]): 16 µM

COc1cccc2c(O)c3c(O)cc(O)cc3nc12
EC50 (Human alphaherpesvirus 1 [1]): 2.2 µM

Cc1ccc2[nH]c3c(cnc4c3cnn4-c3ccccc3)c(=O)c2c1
CC50 at 72 h [3]: 640 µM | inhibition at 50 µM (Human alphaherpesvirus 1 [2]): 92%

O=c1c2cccc(Cl)c2[nH]c2cc3ccccc3c(O)c12
Activity (Human alphaherpesvirus 1 [1]): inactive

Cc1ccc2nc3c(cnc4c3cnn4-c3ccccc3)c(Cl)c2c1
CC50 at 72 h [3]: 640 µM | inhibition at 50 µM (Human alphaherpesvirus 1 [2]): 82%

COc1ccc2nc3c(cnc4c3cnn4-c3ccccc3)c(Cl)c2c1
CC50 at 72 h [3]: 640 µM | inhibition at 50 µM (Human alphaherpesvirus 1 [2]): 68%

Cc1nn(-c2ccccc2)c2ncc3c(Cl)c4ccccc4nc3c12
inhibition at 50 µM (Human alphaherpesvirus 1 [2]): 70%

O=c1c2c(O)cc(O)cc2[nH]c2cccc(Cl)c12
EC50 (Human alphaherpesvirus 1 [1]): 10 µM

Cc1cccc2c(O)c3c(O)cc(O)cc3nc12
EC50 (Human alphaherpesvirus 1 [1]): 8 µM

O=c1c2cccc(Cl)c2[nH]c2cc(O)cc(O)c12
EC50 (Human alphaherpesvirus 1 [1]): 4 µM

Cc1nn(-c2ccccc2)c2ncc3c(Cl)c4cc(Cl)ccc4nc3c12
CC50 at 72 h [3]: 640 µM | inhibition at 50 µM (Human alphaherpesvirus 1 [2]): 39%

Cc1nn(-c2ccccc2)c2ncc3c(Cl)c4cccc(Cl)c4nc3c12
inhibition at 50 µM (Human alphaherpesvirus 1 [2]): 100%
